Experimental data: ChEMBL document CHEMBL3763021 (Eur J Med Chem, 2016)

System: not listed separately
Assay: Clearance in Sprague-Dawley rat at 5 mg/kg, po by LC/MS/MS analysis
Assay type: ADME, organism-based
Settings: in vivo
Method in brief: (§1)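 Male SD rats, 180–240 g, 3 per compound; single dose of 1 mg/kg iv or 5 mg/kg po, dosing volume 5 mL/kg. Blood was sampled from 2 min to 24 h and centrifuged at 4 °C. Plasma underwent protein precipitation, then LC/MS/MS in SRM mode with an internal standard. Parameters were derived by noncompartmental analysis.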

CL/F [mL/min/kg] | SMILES
80.8 | Cc1ccc(CN2CCOCC2)cc1NC(=O)c1ccc(Nc2ncc(F)c(-c3ccc(OC(F)(F)F)cc3)n2)cn1

System: not listed separately
Assay: Cmax in Sprague-Dawley rat at 5 mg/kg, po by LC/MS/MS analysis
Assay type: ADME, organism-based
Design: dose 5 mg/kg, route oral
Settings: in vivo
Method in brief: as §1

Cmax [ng/mL] | SMILES
86.6 | Cc1ccc(CN2CCOCC2)cc1NC(=O)c1ccc(Nc2ncc(F)c(-c3ccc(OC(F)(F)F)cc3)n2)cn1

System: not listed separately
Assay: Cmax in Sprague-Dawley rat at 1 mg/kg, iv by LC/MS/MS analysis
Assay type: ADME, organism-based
Design: dose 1 mg/kg, route intravenous
Settings: in vivo
Method in brief: as §1

Cmax [ng/mL] | SMILES
3140 | Cc1ccc(CN2CCOCC2)cc1NC(=O)c1ccc(Nc2ncc(F)c(-c3ccc(OC(F)(F)F)cc3)n2)cn1

System: not listed separately
Assay: Inhibition of Sonic-induced hedgehog signalling in mouse NIH3T3 cells after 48 hrs by Gli-luciferase reporter assay
Assay type: cell-based
Settings: NIH3T3, 48 h
Method in brief: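 NIH3T3 cells stably carrying a Gli-luciferase reporter were kept in DMEM with 10% FBS and 1 µg/mL puromycin, then seeded at 2×10^4 cells/well overnight at 37 °C. Compounds at 0.05–300 nM (8 concentrations) were added in medium with 0.5% FBS and 0.7 µg/mL Sonic Hh agonist, n=4 wells, for 48 h. Readout was the Firefly/Renilla luciferase ratio in lysates.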

IC50 [nM] | SMILES
1.14 | Cc1ccc(CN2CCOCC2)cc1NC(=O)c1ccc(Nc2ncc(F)c(-c3ccc(OC(F)(F)F)cc3)n2)cn1

System: not listed separately
Assay: Mean resident time (0 to t) in Sprague-Dawley rat at 1 mg/kg, iv by LC/MS/MS analysis
Assay type: ADME, organism-based
Settings: in vivo
Method in brief: as §1

MRT last [h] | SMILES
4.23 | Cc1ccc(CN2CCOCC2)cc1NC(=O)c1ccc(Nc2ncc(F)c(-c3ccc(OC(F)(F)F)cc3)n2)cn1

System: not listed separately
Assay: Half life in Sprague-Dawley rat at 5 mg/kg, po by LC/MS/MS analysis
Assay type: ADME, organism-based
Settings: in vivo
Method in brief: as §1

half-life [min] | SMILES
434 | Cc1ccc(CN2CCOCC2)cc1NC(=O)c1ccc(Nc2ncc(F)c(-c3ccc(OC(F)(F)F)cc3)n2)cn1

System: Rattus norvegicus
Assay: Apparent volume of distribution in Sprague-Dawley rat at 5 mg/kg, po by LC/MS/MS analysis
Settings: in vivo

Vd(app) [mL/kg] | SMILES
50455.46 | Cc1ccc(CN2CCOCC2)cc1NC(=O)c1ccc(Nc2ncc(F)c(-c3ccc(OC(F)(F)F)cc3)n2)cn1

System: not listed separately
Assay: AUC (0 to t) in Sprague-Dawley rat at 5 mg/kg, po by LC/MS/MS analysis
Assay type: ADME, organism-based
Settings: in vivo
Method in brief: as §1

AUC(0-t) [ng·h/mL] | SMILES
923 | Cc1ccc(CN2CCOCC2)cc1NC(=O)c1ccc(Nc2ncc(F)c(-c3ccc(OC(F)(F)F)cc3)n2)cn1

System: not listed separately
Assay: Apparent volume of distribution in Sprague-Dawley rat at 1 mg/kg, iv by LC/MS/MS analysis
Settings: in vivo

Vd [L/kg] | SMILES
6.28 | Cc1ccc(CN2CCOCC2)cc1NC(=O)c1ccc(Nc2ncc(F)c(-c3ccc(OC(F)(F)F)cc3)n2)cn1

System: not listed separately
Assay: AUC (0 to t) in Sprague-Dawley rat at 1 mg/kg, iv by LC/MS/MS analysis
Assay type: ADME, organism-based
Settings: in vivo
Method in brief: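 Male SD rats, 3 per compound, 180–240 g, single iv dose at 1 mg/kg, dosing volume 5 mL/kg. Blood sampled at 2, 5, 15, 30 min and 1, 2, 4, 6, 8, 10, 24 h, then centrifuged at 4 °C. Plasma protein-precipitated and analysed by LC/MS/MS in SRM mode with internal standard. AUC(0-t) obtained by noncompartmental analysis.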

AUC(0-t) [ng·h/mL] | SMILES
1890 | Cc1ccc(CN2CCOCC2)cc1NC(=O)c1ccc(Nc2ncc(F)c(-c3ccc(OC(F)(F)F)cc3)n2)cn1

System: not listed separately
Assay: Clearance in Sprague-Dawley rat at 1 mg/kg, iv by LC/MS/MS analysis
Assay type: ADME, organism-based
Settings: in vivo
Method in brief: as §1

clearance [mL/min/kg] | SMILES
8.37 | Cc1ccc(CN2CCOCC2)cc1NC(=O)c1ccc(Nc2ncc(F)c(-c3ccc(OC(F)(F)F)cc3)n2)cn1

System: not listed separately
Assay: Half life in Sprague-Dawley rat at 1 mg/kg, iv by LC/MS/MS analysis
Assay type: ADME, organism-based
Settings: in vivo
Method in brief: as §1

half-life [min] | SMILES
531 | Cc1ccc(CN2CCOCC2)cc1NC(=O)c1ccc(Nc2ncc(F)c(-c3ccc(OC(F)(F)F)cc3)n2)cn1

System: not listed separately
Assay: Mean resident time (0 to t) in Sprague-Dawley rat at 5 mg/kg, po by LC/MS/MS analysis
Assay type: ADME, organism-based
Settings: in vivo
Method in brief: as §1

MRT last [h] | SMILES
7.74 | Cc1ccc(CN2CCOCC2)cc1NC(=O)c1ccc(Nc2ncc(F)c(-c3ccc(OC(F)(F)F)cc3)n2)cn1
